Test results published in ChEMBL document CHEMBL4732158, “Bicyclic Ligand-Biased Agonists of S1P: Exploring Side Chain Modifications to Modulate the PK, PD, and Safety Profiles” (J Med Chem, 2021).

Assays:
[1] = tested on: Rattus norvegicus; experiment: Reduction in circulating lymphocytes count in Lewis rat at 2 mg/kg, po measured at 4 hrs by hematology analyzer based analysis; type: functional; design: scale not given: the % may be the effect or the level left
In short: (§1)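 Lewis rats (n = 2−4) dosed orally; whole-blood lymphocyte counts taken 4 h and 24 h after dosing and reduction expressed versus vehicle-treated rats. Significance by ANOVA with Dunnett's test (p < 0.05 vs vehicle). Blood levels of parent and phosphate metabolite measured at the same time points in this PK/PD screen.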

[2] = Drug concentration in Lewis rat blood assessed as concentration of parent compound at 2 mg/kg, po measured at 4 hrs by LC-MS/MS analysis; type: ADME, organism-based; conditions: read-out: Ct; for concentration at 4 h: Lewis, blood
In short: (§2)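 Lewis rats (n = 2−4) dosed orally at 0.5, 1, 2 or 5 mg/kg; blood parent and phosphate metabolite concentrations and lymphocyte counts taken 4 and 24 h post-dose; phosphate-to-parent ratio from 24 h levels; significance versus vehicle by ANOVA with Dunnett's test.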

[3] = Reduction in circulating lymphocytes count in Lewis rat at 2 mg/kg, po measured at 24 hrs by hematology analyzer based analysis; type: Functional, organism-based; design: scale not given: the % may be the effect or the level left; conditions: in vivo; in short: as §1
[4] = Drug concentration in Lewis rat blood assessed as concentration of parent compound at 2 mg/kg, po measured at 24 hrs by LC-MS/MS analysis; type: ADME, organism-based; conditions: in vivo; for concentration: read-out: Ct; in short: as §2
[5] = Ratio of drug metabolism in Lewis rat blood assessed as phosphate ester metabolite to parent drug at 2 mg/kg, po measured at 24 hrs by LC-MS/MS analysis; type: ADME, organism-based; conditions: in vivo; in short: as §2
[6] = Pulmonary toxicity in Lewis rat assessed as fold elevation of BAL protein content at 2 mg/kg, po by chemistry analyzer based analysis relative to control; type: organism-based; conditions: in vivo
In short: (§3)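 Lewis rats dosed orally; bronchoalveolar lavage protein measured at study end, expressed as fold over vehicle control.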

[7] = Cardiotoxicity in human iPSC derived cardiomyocytes assessed as change in heart rate at 1 nM measured over 2 hrs by multi-electrode array relative to control; type: toxicity, cell-based; conditions: stem cell-derived cardiomyocyte, 0.001 µM
In short: (§4)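 Phosphate metabolite of each compound prepared and tested on cultured human induced pluripotent stem cell-derived cardiomyocytes at 1 and 10 nM; beat rate change averaged over three or more replicates per concentration unless noted (some n = 2).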

[8] = Cardiotoxicity in human iPSC derived cardiomyocytes assessed as change in heart rate at 10 nM measured over 2 hrs by multi-electrode array relative to control; type: toxicity, cell-based; conditions: stem cell-derived cardiomyocyte, 0.01 µM; in short: as §4
[9] = tested on: Rattus norvegicus; experiment: Reduction in circulating lymphocytes count in Lewis rat at 1 mg/kg, po measured at 4 hrs by hematology analyzer based analysis; type: functional; design: scale not given: the % may be the effect or the level left; in short: as §2
[10] = Drug concentration in Lewis rat blood assessed as concentration of parent compound at 1 mg/kg, po measured at 4 hrs by LC-MS/MS analysis; type: ADME, organism-based; conditions: for concentration at 4 h: Lewis, blood; for concentration at 4 h / concentration: read-out: Ct; in short: as §2
[11] = Reduction in circulating lymphocytes count in Lewis rat at 1 mg/kg, po measured at 24 hrs by hematology analyzer based analysis; type: organism-based; design: scale not given: the % may be the effect or the level left; conditions: in vivo; in short: as §2
[12] = Drug metabolism in Lewis rat blood assessed as concentration of parent compound at 1 mg/kg, po measured at 24 hrs by LC-MS/MS analysis; type: ADME, organism-based; conditions: for concentration at 24 h: Lewis, blood; for concentration at 24 h / concentration: read-out: Ct; for concentration / Ct: in vivo, 1 mg/kg, 24 h; for Ct: BLD = below limit of detection; in short: as §2
[13] = Pulmonary toxicity in Lewis rat assessed as fold elevation of BAL protein content at 1 mg/kg, po by chemistry analyzer based analysis relative to control; type: organism-based; conditions: in vivo; in short: as §3
[14] = Drug metabolism in Lewis rat blood assessed as phosphate ester metabolite to parent ratio at 1 mg/kg, po measured at 24 hrs by LC-MS/MS analysis; conditions: in vivo
[15] = Half life in Lewis rat at 1 mg/kg, po measured at 4 to 72 hrs; type: ADME, organism-based; conditions: in vivo, time 4-72 hrs
In short: (§5)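 Half-life estimated from oral-dosing blood PK profiles in Lewis rats sampled at four time points: 4, 24, 48 and 72 h.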

[16] = Half life in Lewis rat at 2 mg/kg, po measured at 4 to 72 hrs; type: ADME, organism-based; conditions: in vivo, time 4-72 hrs; for half-life: Lewis; in short: as §5
[17] = in vivo, 1 mg/kg, 4 h, 1 mg/kg, 4 h

| Activity [3] | concentration at 4 h [10] | Activity [11] | concentration at 24 h [12] | Ratio [14] | SMILES | Activity [7] | Activity [8] | fold change (FC) [13] | Activity [9] | other results |
| --- | --- | --- | --- | --- | --- | --- | --- | --- | --- | --- |
| 73% | – | – | – | – | CCCSCC[C@@H]1CCc2cc([C@H]3CC[C@](N)(CO)C3)ccc2C1 | -43% | -42% | – | – | Activity [1]: 63%; concentration at 4 h [2]: 193 nM; concentration [4]: 72 nM; Ratio [5]: 0.17; fold change (FC) [6]: 1.1 |
| – | 244 nM | 78% | 210 nM | 0.86 | CCCCCOC1CCc2cc([C@H]3CC[C@](N)(CO)C3)ccc2C1 (stereo in doubt; 10a) | – | – | 0.94 | – | Activity ([9]; 1 mg/kg, 4 h): 62% |
| – | 24 nM | 0% | 24 nM | 0.27 | CCCC/C=C\[C@@H]1CCc2cc([C@H]3CC[C@](N)(CO)C3)ccc2C1 | – | – | – | 4% | – |
| 12% | – | – | – | – | COCCC1CCc2cc([C@H]3CC[C@](N)(CO)C3)ccc2C1 (stereo in doubt; 21a) | – | – | – | – | Activity [1]: 0% |
| – | – | 82% | – | – | CCCCCCOC1CCc2cc([C@H]3CC[C@](N)(CO)C3)ccc2C1 (stereo in doubt; 30a) | -39% | -40% | 1.1 | – | Activity ([9]; 1 mg/kg, 4 h): 39%; concentration [10, 17]: 53 nM; concentration [12]: 28 nM |
| – | 31 nM | 62% | 51 nM | 2.3 | CCC/C=C/CC1CCc2cc([C@H]3CC[C@](N)(CO)C3)ccc2C1 (single isomer, unassigned) | -9.6% | -23% | – | 10% | half-life [15]: 62 h |
| 84% | – | – | – | – | COCCCCCCC1CCc2cc([C@H]3CC[C@](N)(CO)C3)ccc2C1 (stereo in doubt; 25a) | -16% | -32% | – | – | Activity ([1]; 2 mg/kg, 4 h): 70%; concentration at 4 h [2]: 265 nM; concentration [4]: 69 nM; half-life [16]: 31 h; Ratio [5]: 3.9; fold change (FC) [6]: 1.7 |
| – | 32 nM | 80% | – | – | CCCCCCCOC1CCc2cc([C@H]3CC[C@](N)(CO)C3)ccc2C1 (stereo in doubt; 33a) | – | – | 0.85 | – | Activity ([9]; 1 mg/kg, 4 h): 13%; concentration [12]: 54 nM; half-life [15]: 29 h |
| – | 78 nM | 20% | – | – | CCCOCCOC[C@H]1CCc2cc([C@H]3CC[C@](N)(CO)C3)ccc2C1 | – | – | 2.4 | 67% | Ct [12]: Bld |
| 79% | – | – | – | – | COCCCCCCC1CCc2cc([C@H]3CC[C@](N)(CO)C3)ccc2C1 (stereo in doubt; 25b) | -25% | – | – | – | Activity ([1]; 2 mg/kg, 4 h): 45%; concentration ([2]; in vivo, 2 mg/kg, 4 h, 2 mg/kg, 4 h): 320 nM; concentration [4]: 295 nM; t1/2 ([16]; 2 mg/kg): 26 h; Ratio [5]: 2.5; fold change (FC) [6]: 1.2 |
| – | – | 67% | – | 0.27 | CCCCCOC1CCc2cc([C@H]3CC[C@](N)(CO)C3)ccc2C1 (stereo in doubt; 10b) | -12% | -49% | – | – | Activity ([9]; 1 mg/kg, 4 h): 32%; concentration [10, 17]: 215 nM; concentration [12]: 240 nM |
| – | – | 63% | 73 nM | 0.36 | CCCCSC[C@@H]1CCc2cc([C@H]3CC[C@](N)(CO)C3)ccc2C1 | -28% | -46% | 1.1 | 6% | Ct ([10]; in vivo, 1 mg/kg, 4 h, BLD = below limit of detection): Bld; half-life [15]: 27 h |
| – | 10 nM | 71% | 14 nM | 8.6 | CCC/C=C\CC1CCc2cc([C@H]3CC[C@](N)(CO)C3)ccc2C1 (single isomer, unassigned) | -11% | -25% | – | 13% | half-life [15]: 59 h |
| – | 165 nM | 69% | 180 nM | 1.3 | CC/C=C\CC[C@@H]1CCc2cc([C@H]3CC[C@](N)(CO)C3)ccc2C1 | -21% | -38% | – | 31% | half-life [15]: 5 h |
| 74% | – | – | – | – | CCSCCCC1CCc2cc([C@H]3CC[C@](N)(CO)C3)ccc2C1 (single isomer, unassigned) | -42% | -53% | – | – | Activity [1]: 65%; concentration at 4 h [2]: 190 nM; concentration [4]: 42 nM; half-life [16]: 14 h |
| – | – | – | – | – | CCCCCCCOC1CCc2cc([C@H]3CC[C@](N)(CO)C3)ccc2C1 (stereo in doubt; 33b) | – | – | 1 | – | Activity ([9]; 1 mg/kg, 4 h): 14%; concentration [10, 17]: 40 nM; concentration [12]: 25 nM |
| – | 57 nM | 72% | 77 nM | 2.6 | CCCC/C=C/[C@@H]1CCc2cc([C@H]3CC[C@](N)(CO)C3)ccc2C1 | – | – | – | 0% | half-life [15]: > 75 h |
| 40% | 46 nM | 70% | – | – | CCCOCCOC1CCc2cc([C@H]3CC[C@](N)(CO)C3)ccc2C1 (stereo partly drawn) | – | – | 1.3 | 72% | Activity [1]: 0%; concentration at 4 h [2]: 100 nM; Ct [12]: Bld; Ct ([4]; BLD = below limit of detection): Bld; Ratio [5]: 2.4 |
| 74% | – | – | – | – | C=CCCOC[C@@H]1CCc2cc([C@H]3CC[C@](N)(CO)C3)ccc2C1 | – | – | – | – | Activity [1]: 55%; concentration at 4 h [2]: 170 nM; concentration [4]: 48 nM; half-life [16]: 11 h; Ratio [5]: 0.9 |
| – | 15 nM | 13% | – | – | COCCOC[C@@H]1CCc2cc([C@H]3CC[C@](N)(CO)C3)ccc2C1 | – | – | 1.3 | 16% | Ct [12]: Bld |
| – | 30 nM | 75% | 40 nM | 19 | C=CCCCC[C@@H]1CCc2cc([C@H]3CC[C@](N)(CO)C3)ccc2C1 | – | – | – | 9% | half-life [15]: 47 h |
| – | 27 nM | 80% | 28 nM | – | CCCCCOC[C@@H]1CCc2cc([C@H]3CC[C@](N)(CO)C3)ccc2C1 | – | – | 2 | 27% | – |
| – | – | – | – | – | CCCCCCOC1CCc2cc([C@H]3CC[C@](N)(CO)C3)ccc2C1 (stereo in doubt; 30b) | – | – | 1.4 | – | Activity ([9]; 1 mg/kg, 4 h): 20%; concentration [10, 17]: 362 nM; concentration [12]: 417 nM |
| – | 66 nM | 74% | 140 nM | 5.8 | CC/C=C/CC[C@@H]1CCc2cc([C@H]3CC[C@](N)(CO)C3)ccc2C1 | -11% | -33% | 1.1 | 27% | half-life [15]: 4 h |
| – | 66 nM | 71% | 39 nM | 0.64 | CCCCOC[C@@H]1CCc2cc([C@H]3CC[C@](N)(CO)C3)ccc2C1 | – | – | 0.95 | 42% | – |
| 2% | – | – | – | – | COCCC1CCc2cc([C@H]3CC[C@](N)(CO)C3)ccc2C1 (stereo in doubt; 21b) | – | – | – | – | – |
| 44% | – | – | – | – | CCCCSCC1CCc2cc([C@H]3CC[C@](N)(CO)C3)ccc2C1 (single isomer, unassigned) | -14% | -25% | – | – | Activity [1]: 20%; concentration at 4 h [2]: 138 nM; concentration [4]: 110 nM; Ratio [5]: 0.23; fold change (FC) [6]: 1.1 |
| – | 12 nM | 32% | 18 nM | – | CCCCCOC[C@H]1CCc2cc([C@H]3CC[C@](N)(CO)C3)ccc2C1 | – | – | 1.7 | 7% | – |
